Data set [1] is described as follows: Half life in mouse L1210 cells allografted C3H/DBA2 F1 hybrid hybrid mouse.
The test system of data set [2] is L1210. The data set is described as follows: Antileukemic activity against ip implanted mouse L1210 cells in C3H/DBA2 F1 hybrid hybrid mouse assessed as increase life span treated ip after 24 hrs after tumor inoculation and continued for 5 days. Type of data set: functional. In a few lines:
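10^5 L1210 cells implanted ip in 18.5-22.5-g C3H/DBA2 F1 hybrid mice. Drug given ip from 24 h after inoculation, continuing for 5 days, each dose in 0.2 mL. Dose levels spaced at 0.18 log intervals, six mice per dose, one control group per six test groups. Read-out is life extension; 50-day survivors counted as cures.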

Data set [3] in a line: Retardation factor, Rm of the compound by reversed phase partition chromatography. It counts as physicochemical.
Data set [4] deals with L1210. Nature of the data set: Antileukemic activity against sc implanted mouse L1210 cells in C3H/DBA2 F1 hybrid hybrid mouse assessed as increase life span treated ip after 24 hrs after tumor inoculation and continued for 5 days. Type of data set: functional. In a few lines: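 10^5 L1210 cells implanted sc above the right axilla in 18.5-22.5-g C3H/DBA2 F1 hybrid mice. Drug given ip (0.2 mL) from 24 h for 5 days. Dilution series at 0.18 log intervals, centred on the optimum ip L1210 dose. Top dose had to show toxicity and lowest dose had to be suboptimal, otherwise the test was repeated. Read-out is life extension.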

Data set [5] concerns Mus musculus. Nature of the data set: Toxicity in sc implanted mouse L1210 cells allografted C3H/DBA2 F1 hybrid hybrid mouse assessed as optimum dose required to increase life span treated ip after 24 hrs after tumor inoculation and continued for 5 days. Type of data set: organism-based. The note with it: in vivo. In a few lines:
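10^5 L1210 cells implanted sc above the right axilla in 18.5-22.5-g C3H/DBA2 F1 hybrid mice. Ip dosing (0.2 mL per dose) ran daily for 5 days from 24 h. Dilution series at 0.18 log intervals, with the median dose set at the earlier ip L1210 optimum. Six mice per dose, one control group per six test groups. Tests were repeated until the highest dose was toxic and the lowest clearly suboptimal.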

In general, half-life refers to how long it takes for the measured level to halve. Read a low half-life as fast loss. Consider `Nc1ccc(Nc2c3ccccc3nc3ccccc23)cc1`, for which, in data set [1], the half-life amounted to 12 min.
As a reminder, the ILS is the gain in survival time of treated over control animals, in per cent. In the case of `COc1cc(NS(C)(=O)=O)ccc1Nc1c2ccccc2nc2c(C(=O)N(C)C)cccc12.Cl`, the ILS is 84% in data set [2] and 61% in data set [4]. In addition, the Rm in data set [3] turned out to be 0.09. In data set [5], the Activity came out at 15 mg/kg.
Take `COc1cc(NS(C)(=O)=O)ccc1Nc1c2ccccc2nc2c(C(=O)NCC(N)=O)cccc12.Cl`: the ILS in data set [2] is recorded as 105%; in data set [4], 41%. Besides, the Rm in data set [3] is given as -0.54. Besides, the Activity in data set [5] was 62 mg/kg.
Take `COc1cc(NS(C)(=O)=O)ccc1Nc1c2ccccc2nc2c(C(=O)N[C@H]3[C@@H](OC)O[C@H](CO)[C@@H](O)[C@@H]3O)cccc12.Cl`: the ILS in data set [2] was 100%; in data set [4] it was 49%. The Rm in data set [3] is on record as -0.57. Further, the Activity in data set [5] is 180 mg/kg.
`CCCS(=O)(=O)Nc1ccc(Nc2c3ccccc3nc3c(C(=O)N[C@H]4[C@@H](OC)O[C@H](CO)[C@@H](O)[C@@H]4O)cccc23)c(OC)c1.Cl`: the ILS in data set [2] was found to be 180%; in data set [4] it was 51%. In data set [3], this molecule gave a Rm of -0.1. Also, in data set [5], the Activity amounted to 400 mg/kg.
Turning to `Br.COc1cc(NS(C)(=O)=O)ccc1Nc1c2ccccc2nc2c(CCC(N)=O)cccc12`, the results for the ILS in data set [2] and in data set [4] were 94% and 30%, respectively. For the same molecule, the Rm in data set [3] is -0.17. In addition, the Activity in data set [5] was 15 mg/kg.
As for `COc1cc(NS(C)(=O)=O)ccc1Nc1c2ccccc2nc2c(OCCO)cccc12.Cl`, the increase in life span (ILS) in data set [2] was 112%; in data set [4] it was 28%. For the same molecule, the Rm in data set [3] is 0.09. In data set [5], the Activity is 5 mg/kg.
Consider `COc1cc(NS(C)(=O)=O)ccc1Nc1c2ccccc2nc2c(OCC(O)CO)cccc12.Cl` (configuration not stated), for which the ILS in data set [2] was determined as 123%; in data set [4], 43%. The Rm in data set [3] was -0.09. Also, the Activity in data set [5] was 17 mg/kg.
On the same counts, the results for `Cc1cc(NS(C)(=O)=O)ccc1Nc1c2ccccc2nc2c(OCC(O)CO)cccc12.Cl` (configuration not stated) are 110%, 41%, -0.03 and 100 mg/kg.
The corresponding values for `COc1cc(NS(C)(=O)=O)ccc1Nc1c2ccccc2nc2ccccc12` [AMSACRINE] are 114%, 27%, 0.18 and 6.7 mg/kg.

Values taken from ChEMBL document CHEMBL3272270, “Potential antitumor agents. 23. 4'-(9-Acridinylamino)alkanesulfonanilide congeners bearing hydrophilic functionality” (J Med Chem, 1977).
